# From PubChem
# Hits are enriched below; roughly 1.9% of the tested compounds scored in any of these assays.
# LEDGF integ inh: blocks HIV-1 LEDGF/p75-dependent DNA integration. inhibition, % at 3.7 µM. AID 743269. TR-FRET IN-LEDGF/p75 DNA integration, Eu/Cy5. 370,000 compounds, 0.64% hits;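 active = inhibition above the screen-wide mean plus 3 SD, cut at about 13% in these data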;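 also: signal is the Cy5 over europium emission ratio at 671 and 618 nm; 0% = plate median of compound wells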
# Rin1-Abl PPI inh: inhibitors of human Rin1-Abl protein interaction; TR-FRET Rin1/Abl binding, biochemical; P00519+Q13671; inhibition, % at 7.35 µM; 360,000 compounds, 0.4% hits; in the data active = inhibition above about 5%, passing the limit was not always enough
# UHRF1 binding: blocks human UHRF1 binding to methylated DNA; Q96T88; UHRF1 binding to methylated oligo, TR-FRET; inhibition, % at 4.4 µM; 370,000 compounds, 0.75% hits; AID 687016; in the data active = inhibition above about 21%;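 also: UHRF1 SRA domain binding a hemimethylated CpG hairpin DNA probe; 0% = median of test compound wells and 100% = reference inhibitor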
# Target sequence (Q96T88 whole entry, looked up, the tested form may be a part): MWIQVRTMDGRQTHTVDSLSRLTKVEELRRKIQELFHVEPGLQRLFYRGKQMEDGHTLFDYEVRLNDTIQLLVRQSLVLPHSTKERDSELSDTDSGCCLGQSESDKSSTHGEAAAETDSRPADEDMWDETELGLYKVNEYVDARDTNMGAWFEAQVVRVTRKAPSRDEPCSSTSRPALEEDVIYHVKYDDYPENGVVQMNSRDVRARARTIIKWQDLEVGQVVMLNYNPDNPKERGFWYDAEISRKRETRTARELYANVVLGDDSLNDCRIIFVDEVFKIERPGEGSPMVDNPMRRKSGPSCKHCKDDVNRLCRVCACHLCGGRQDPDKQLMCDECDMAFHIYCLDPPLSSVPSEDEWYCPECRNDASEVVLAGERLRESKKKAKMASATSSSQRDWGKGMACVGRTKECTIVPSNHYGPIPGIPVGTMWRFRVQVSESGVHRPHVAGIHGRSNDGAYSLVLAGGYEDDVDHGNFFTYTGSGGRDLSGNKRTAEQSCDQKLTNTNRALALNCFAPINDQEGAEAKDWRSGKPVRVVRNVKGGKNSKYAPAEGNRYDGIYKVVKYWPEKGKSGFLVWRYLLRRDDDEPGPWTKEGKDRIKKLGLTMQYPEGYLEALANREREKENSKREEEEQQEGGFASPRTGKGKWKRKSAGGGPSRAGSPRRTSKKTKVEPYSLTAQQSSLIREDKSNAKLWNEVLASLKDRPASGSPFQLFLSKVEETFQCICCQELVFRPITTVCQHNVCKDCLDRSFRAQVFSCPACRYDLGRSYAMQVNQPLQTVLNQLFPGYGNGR
# TDP2 inh: blocks human TDP2 phosphodiesterase activity; O95551; recombinant TDP2, T5PNP hydrolysis, p-nitrophenol absorbance 415 nm; inhibition, % at 12.8 µM; 370,000 compounds, 0.34% hits;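 active = inhibition above the mean of all tested compounds plus 3 SD, set per campaign, cut at about 25% in these data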;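 also: 0% = DMSO with enzyme and 100% = buffer with substrate but no TDP2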
#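 System – recombinant human TDP2 · Amount – 120 nM TDP2 per well · Buffer or medium – Mg2+-containing Tris-HCl buffer, pH 7.5 · Reagent – T5PNP substrate, 5 mM · Dosing – 12.8 µM single point, 1% DMSO · Incubation – 2 h at 37 °C · Measured by – epi absorbance · Read-out basis – percent inhibition · Benchmarks – high control without enzyme, low control DMSO plus TDP2 · Repeats – singlicate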
# MBD2 DNA inh: MBD2-methylated oligo binding inhibition | 370,000 compounds, 0.31% hits | inhibition, % at 4.4 µM | AID 686964 | TR-FRET, MBD2 binding to methylated oligonucleotide; in the data active = inhibition above about 13%
# Rin1 Abl conf: confirmation of inhibitors of human Rin1-Abl interaction | AID 602124 | TR-FRET Rin1-Abl binding, purified proteins | 1,300 compounds, 49% hits | shares compounds with Rin1-Abl PPI inh | inhibition, % at 7.35 µM
# GFP quench: counter-screen for Rin1-Abl inhibitors: GFP fluorescence quenchers. inhibition, % at 6.75 µM. AID 602125. shares compounds with Rin1-Abl PPI inh. inhibitors/quenchers counterscreen. 1,300 compounds, 8.5% hits;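 also: ABL1-eGFP fusion protein alone without its partner RIN1-SBP; 0% = protein with vehicle and 100% = wells lacking protein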
# GFP quench DR: GFP fluorescence interference dose response; shares compounds with Rin1-Abl PPI inh; GFP fluorescence interference/quenching counterscreen; IC50, µM; 230 tested, under 10 active; AID 602182; call rule not given here;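 also: ABL1-eGFP fusion protein alone without its RIN1 binding partner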
# TDP2 confirm: human TDP2 inhibition, confirmation. recombinant human TDP2, absorbance read-out. shares compounds with TDP2 inh. 1,100 compounds, 22% hits. inhibition, % at 12.8 µM; in the data active = inhibition above about 25%;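 also: 0% = vehicle with enzyme and 100% = no enzyme buffer only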
# IN multimer up: counter-screen for LEDGF/p75 integration inhibitors: HIV-1 integrase multimerization activators | shares compounds with LEDGF integ inh | TR-FRET HIV-1 integrase multimerization, biochemical | activation, % at 7.7 µM | 2,000 compounds, 17% hits; in the data active = activation above about 8.9%
# TR-FRET interf: optically interferes with TR-FRET readout in LEDGF counter-screen | 2,000 tested, under 10 active | TR-FRET optical interference counterscreen, HIV-1 IN multimerization | inhibition, % at 7.7 µM | shares compounds with LEDGF integ inh;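 active = inhibition above the mean over all tested compounds plus 3 SD, which no compound reached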;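 also: 0% = integrase with antibodies and DMSO and 100% = antibodies without integrase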
# IN-LEDGF confirm: LEDGF/p75-dependent HIV-1 integration inhibition, confirmation; inhibition, % at 3.7 µM; shares compounds with LEDGF integ inh; TR-FRET LEDGF/p75-dependent HIV-1 integration, biochemical; 2,000 compounds, 36% hits; in the data active = inhibition above about 14%
# Active calls of the source: *; . = not tested or not shown. Rule as the data show it, unless noted: active = inhibition above about 6.5%; inactive = the rest.
SMILES,LEDGF integ inh,Rin1-Abl PPI inh,UHRF1 binding,TDP2 inh,MBD2 DNA inh,Rin1 Abl conf,GFP quench,IN multimer up,TR-FRET interf,IN-LEDGF confirm,others
COc1ccc(NS(=O)(=O)c2ccc3c(c2)[C@H]2C=CC[C@H]2[C@@H](c2ccc(C(=O)O)cc2)N3)cc1,52*,9.2*,20,2,5,9.5*,17*,26*,-94,58*,
O=C(COC(=O)c1ccccc1Cl)Nc1cccnc1Cl,-1,4,-1,-4,-2,.,.,.,.,.,
O=C(NN1C(=O)/C(=C/c2ccc(O)c(O)c2)SC1=S)c1ccccc1,30*,7.5*,-3,-4,-1,6.6*,12*,12*,-42,54*,
NS(=O)(=O)c1ccc(N/N=C/c2ccc(O)c(O)c2O)c([N+](=O)[O-])c1,72*,40*,8,-8,-6,46*,30*,33*,-167,85*,
CCOC(=O)CCCNC(=O)OC1CCC12CCC(c1ccccc1)CC2 (configuration not stated),-4,.,0,-3,0,.,.,.,.,.,
Cc1ccc(S(=O)(=O)N2OC(c3ccccc3)C[C@H]2CC=C(c2ccccc2)c2ccccc2)cc1 (some centres not stated),1,.,12,3,10,.,.,.,.,.,
CC(C)(C)c1ccc(C#C[C@@H]2C=C[C@H](O)[C@@H](COC(=O)Nc3ccccc3)O2)cc1,1,.,-3,-1,0,.,.,.,.,.,
COc1cc(/C=C(\C#N)c2nc3ccccc3s2)cc([N+](=O)[O-])c1O,3,2,1,-6,-4,.,.,.,.,.,
CS(=O)(=O)N1C[C@]2(c3ccccc3)CC1Cc1ccccc12,0,.,0,0,6,.,.,.,.,.,
O=C(O)CC(CCc1ccccc1)OC1OC(CO)C(O)C(O)C1O (configuration not stated),85*,30*,15,5,12,26*,3,87*,-441,92*,GFP quench DR=>68
COc1ccc(C(C[N+](=O)[O-])c2c(C)[nH]n(-c3ccccc3)c2=O)cc1 (configuration not stated),25*,11*,16,75*,13,6.6*,-2,5,-19,22*,TDP2 confirm=69*
CCOC(=O)CC[C@H]1CC[C@]2(CCCN(Cc3ccccc3)C2)O1,-1,.,1,-6,7,.,.,.,.,.,
COc1ccc(NC(=O)N2CCC(N(C)CCC(C)C)CC2)cc1OC,4,.,-3,0,-3,.,.,.,.,.,
Cc1[nH]c(=O)[nH]c1C(=O)CCCCC(=O)O,73*,89*,2,-9,2,98*,0,-2,8,60*,GFP quench DR=>68
COC(=O)c1cc(-c2cccc3ccccc23)c(=O)n2c1CCC2,-1,.,3,1,1,.,.,.,.,.,
O=C1[C@H]2C[C@@]3(n4ccc5ccccc54)c4ccccc4N(S(=O)(=O)c4ccccc4)[C@H]3N2C(=O)CN1Cc1ccccc1,5,.,2,-8,1,.,.,.,.,.,
Oc1ccc(/C=N/N=C(c2ccccc2)c2ccccc2)c(O)c1O,41*,21*,-1,-4,-5,41*,16*,21*,-76,84*,
CC(=O)Oc1ccc(C(c2ccc(OC(C)=O)cc2)c2ccccn2)cc1,2,-2,-2,11,3,.,.,.,.,.,
